Consider 33 compounds from ChEMBL document CHEMBL1938258, “Discovery and molecular docking of quinolyl-thienyl chalcones as anti-angiogenic agents targeting VEGFR-2 tyrosine kinase” (Bioorg Med Chem Lett, 2012).

What is called IC50 is the point on the concentration scale where inhibition reaches its midpoint. Lower therefore signals greater potency.

The target in assay [1] is Vascular endothelial growth factor receptor 2 (Homo sapiens, UniProt P35968). The assay can be described thus: Inhibition of VEGFR-2 after 1 hr by fluorescence polarization assay. The essentials:
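VEGFR kinase protein in a fluorescence polarization tyrosine kinase kit. Buffer was 20 mM HEPES pH 7.4, 5 mM MgCl2, 2 mM MnCl2, Na3VO4, ATP, 200 ng/mL enzyme and 1 ng/mL poly(Glu,Tyr) 4:1. After 1 h the reaction was stopped with 6 mM EDTA. Anti-phosphotyrosine antibody and PTK green tracer were added, and FP was read after 30 min at room temperature.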
Background: Fluorescence polarisation rises when a labelled molecule tumbles more slowly, as on binding a larger partner.

The next assay relates to HUVEC. The assay can be described thus: Antiangiogenic activity against VEGF-stimulated HUVEC cells after 72 hrs by BrdU method. Format: functional, cell-based. Conditions: Homo sapiens. The essentials: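 HUVEC grown overnight at 37 °C, 5% CO2 in 5% FBS medium on type 1 collagen-coated plates. Medium replaced by serum-free medium with graded inhibitor concentrations, then VEGF (10 ng/ml) added 30 min later. Cells incubated a further 72 h, with BrdU present for the last 18–24 h. IC50 taken as K from the fit y = Vmax(1 − x/(K+x)).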

Each structure is given as a SMILES string.

Vascular endothelial growth factor receptor 2, sequence (P35968 whole entry): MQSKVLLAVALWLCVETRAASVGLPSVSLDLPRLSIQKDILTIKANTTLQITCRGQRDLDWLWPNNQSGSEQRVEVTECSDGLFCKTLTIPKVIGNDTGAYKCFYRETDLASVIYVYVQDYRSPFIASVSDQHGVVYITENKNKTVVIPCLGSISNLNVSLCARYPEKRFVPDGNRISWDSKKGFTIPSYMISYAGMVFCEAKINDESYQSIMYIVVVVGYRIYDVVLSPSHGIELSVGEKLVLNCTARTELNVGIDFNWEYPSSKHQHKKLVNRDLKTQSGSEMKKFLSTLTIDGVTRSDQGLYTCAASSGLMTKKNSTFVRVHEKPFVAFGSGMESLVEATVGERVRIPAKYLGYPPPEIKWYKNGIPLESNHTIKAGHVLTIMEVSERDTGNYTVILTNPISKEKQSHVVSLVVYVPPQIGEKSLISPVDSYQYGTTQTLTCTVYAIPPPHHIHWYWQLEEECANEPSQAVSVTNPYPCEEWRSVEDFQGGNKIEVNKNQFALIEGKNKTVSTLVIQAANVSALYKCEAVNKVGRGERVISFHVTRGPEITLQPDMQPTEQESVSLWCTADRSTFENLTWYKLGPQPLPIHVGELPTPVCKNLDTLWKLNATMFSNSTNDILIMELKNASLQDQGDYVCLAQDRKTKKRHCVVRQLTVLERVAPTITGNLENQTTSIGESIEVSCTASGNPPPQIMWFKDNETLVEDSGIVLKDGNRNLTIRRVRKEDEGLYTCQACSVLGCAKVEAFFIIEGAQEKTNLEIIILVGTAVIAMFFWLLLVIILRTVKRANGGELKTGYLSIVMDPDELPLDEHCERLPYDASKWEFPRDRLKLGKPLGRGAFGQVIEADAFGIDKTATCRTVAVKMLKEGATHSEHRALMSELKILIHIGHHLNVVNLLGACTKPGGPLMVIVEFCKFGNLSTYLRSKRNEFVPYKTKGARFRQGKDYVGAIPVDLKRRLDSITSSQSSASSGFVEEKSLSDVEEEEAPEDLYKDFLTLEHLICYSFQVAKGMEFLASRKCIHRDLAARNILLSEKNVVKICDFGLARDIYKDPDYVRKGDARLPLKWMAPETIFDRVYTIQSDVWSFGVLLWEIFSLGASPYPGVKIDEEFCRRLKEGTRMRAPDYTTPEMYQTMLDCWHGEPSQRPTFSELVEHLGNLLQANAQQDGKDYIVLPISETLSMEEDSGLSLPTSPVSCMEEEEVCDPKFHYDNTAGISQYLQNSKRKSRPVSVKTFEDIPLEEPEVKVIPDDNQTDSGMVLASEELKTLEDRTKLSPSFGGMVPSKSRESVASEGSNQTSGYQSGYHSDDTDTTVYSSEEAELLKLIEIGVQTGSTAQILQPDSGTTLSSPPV

`Cc1csc(C(=O)/C=C/c2cc3cc(C)ccc3nc2Cl)c1`: the results for the half-inhibitory concentration (IC50) (in assay [1]; in the assay on HUVEC) were 169 nM and 106 nM, respectively.

Consider `Cc1ccc2nc(Cl)c(/C=C/C(=O)c3ccsc3)cc2c1`, for which the IC50 in assay [1] was 287 nM; in the assay with HUVEC it was 107 nM.

Take `Cc1ccc2nc(Cl)c(/C=C/C(=O)c3sccc3C)cc2c1`: the IC50 stood at 185 nM in assay [1] and 127 nM in the assay on HUVEC.

In the case of `Cc1ccc2nc(Cl)c(/C=C/C(=O)c3ccc(C)s3)cc2c1`, the half-inhibitory concentration (IC50) in assay [1] was 176 nM; in the assay on HUVEC it was 128 nM.

As to `Cc1ccc2nc(Cl)c(/C=C/C(=O)c3cc(C)sc3C)cc2c1`, the concentration for half-maximal inhibition (IC50) in assay [1] came to 453 nM; in the assay on HUVEC, 229 nM.

In the case of `Cc1ccc2nc(Cl)c(/C=C/C(=O)c3sccc3Cl)cc2c1`, the IC50 in assay [1] is 87.1 nM; in the assay on HUVEC, 37.5 nM.

Regarding `Cc1ccc2nc(Cl)c(/C=C/C(=O)c3ccc(Cl)s3)cc2c1`, the concentration for half-maximal inhibition (IC50) in assay [1] is 107 nM; with HUVEC, 59.4 nM.

As to `Cc1ccc2nc(Cl)c(/C=C/C(=O)c3cc(Cl)sc3Cl)cc2c1`, the half-maximal inhibitory concentration (IC50) in assay [1] turned out to be 81.4 nM; in the assay on HUVEC, 26.2 nM.

As to `Cc1ccc2nc(Cl)c(/C=C/C(=O)c3sccc3Br)cc2c1`, the values for the IC50 (in assay [1]; in the assay on HUVEC) were 129 nM and 61.9 nM, respectively.

In the case of `Cc1ccc2nc(Cl)c(/C=C/C(=O)c3ccc(Br)s3)cc2c1`, the IC50 in assay [1] was 113 nM; in the assay on HUVEC it was 88.4 nM.

As to `Cc1ccc2nc(Cl)c(/C=C/C(=O)c3ccc(I)s3)cc2c1`, the IC50 in assay [1] was determined as 154 nM; in the assay on HUVEC, 129 nM.

Consider `Cc1ccc2cc(/C=C/C(=O)c3ccsc3)c(Cl)nc2c1`, for which the IC50 in assay [1] worked out at 208 nM; in the assay with HUVEC, 107 nM.

Regarding `Cc1ccc2cc(/C=C/C(=O)c3sccc3C)c(Cl)nc2c1`, the IC50 in assay [1] is 157 nM; in the assay with HUVEC it was 124 nM.

In the case of `Cc1csc(C(=O)/C=C/c2cc3ccc(C)cc3nc2Cl)c1`, the IC50 in assay [1] stood at 139 nM; in the assay with HUVEC, 98.9 nM.

Take `Cc1ccc2cc(/C=C/C(=O)c3ccc(C)s3)c(Cl)nc2c1`: the figures for the IC50 (in assay [1]; with HUVEC) were 130 nM and 102 nM, respectively.

For the compound `Cc1ccc2cc(/C=C/C(=O)c3cc(C)sc3C)c(Cl)nc2c1`, the IC50 in assay [1] turned out to be 561 nM; with HUVEC, 294 nM.

Turning to `Cc1ccc2cc(/C=C/C(=O)c3sccc3Cl)c(Cl)nc2c1`, the half-maximal inhibitory concentration (IC50) in assay [1] turned out to be 82.7 nM; in the assay on HUVEC, 34 nM.

For `Cc1ccc2cc(/C=C/C(=O)c3ccc(Cl)s3)c(Cl)nc2c1`, the figures for the IC50 (in assay [1]; with HUVEC) were 92.2 nM and 49.5 nM, respectively.

Turning to `Cc1ccc2cc(/C=C/C(=O)c3cc(Cl)sc3Cl)c(Cl)nc2c1`, the IC50 in assay [1] is 73.4 nM; in the assay with HUVEC, 21.8 nM.

Take `Cc1ccc2cc(/C=C/C(=O)c3sccc3Br)c(Cl)nc2c1`: the concentration for half-maximal inhibition (IC50) in assay [1] amounted to 112 nM; in the assay with HUVEC, 61.9 nM.

`Cc1ccc2cc(/C=C/C(=O)c3ccc(Br)s3)c(Cl)nc2c1`: the IC50 came to 104 nM in assay [1] and 83.6 nM in the assay on HUVEC.

`Cc1ccc2cc(/C=C/C(=O)c3ccc(I)s3)c(Cl)nc2c1`: the figures for the IC50 (in assay [1]; in the assay on HUVEC) were 148 nM and 135 nM, respectively.

With `Cc1cccc2cc(/C=C/C(=O)c3ccsc3)c(Cl)nc12`, the concentration for half-maximal inhibition (IC50) in assay [1] was determined as 389 nM; in the assay on HUVEC, 291 nM.

`Cc1ccsc1C(=O)/C=C/c1cc2cccc(C)c2nc1Cl`: the 50% inhibitory concentration (IC50) was found to be 267 nM in assay [1] and 189 nM with HUVEC.

On to `Cc1csc(C(=O)/C=C/c2cc3cccc(C)c3nc2Cl)c1`, for which the concentration for half-maximal inhibition (IC50) in assay [1] was 233 nM; with HUVEC, 153 nM.

Regarding `Cc1ccc(C(=O)/C=C/c2cc3cccc(C)c3nc2Cl)s1`, the IC50 in assay [1] turned out to be 262 nM; in the assay with HUVEC, 145 nM.

Regarding `Cc1cc(C(=O)/C=C/c2cc3cccc(C)c3nc2Cl)c(C)s1`, the half-inhibitory concentration (IC50) in assay [1] was > 1000 nM.

Take `Cc1cccc2cc(/C=C/C(=O)c3sccc3Cl)c(Cl)nc12`: the IC50 is 130 nM in assay [1] and 91.5 nM with HUVEC.

As to `Cc1cccc2cc(/C=C/C(=O)c3ccc(Cl)s3)c(Cl)nc12`, the figures for the IC50 (in assay [1]; with HUVEC) were 189 nM and 116 nM, respectively.

As for `Cc1cccc2cc(/C=C/C(=O)c3cc(Cl)sc3Cl)c(Cl)nc12`, the IC50 in assay [1] was 358 nM; with HUVEC, 295 nM.

Regarding `Cc1cccc2cc(/C=C/C(=O)c3sccc3Br)c(Cl)nc12`, the values for the half-maximal inhibitory concentration (IC50) (in assay [1]; with HUVEC) were 313 nM and 187 nM, respectively.

On to `Cc1cccc2cc(/C=C/C(=O)c3ccc(Br)s3)c(Cl)nc12`, for which the concentration for half-maximal inhibition (IC50) came out at 367 nM in assay [1] and 243 nM in the assay on HUVEC.

For `Cc1cccc2cc(/C=C/C(=O)c3ccc(I)s3)c(Cl)nc12`, the IC50 in assay [1] worked out at 482 nM; with HUVEC, 284 nM.
